Measurements from ChEMBL document CHEMBL4390648, “Chemical synthesis, crystal structure, versatile evaluation of their biological activities and molecular simulations of novel pyrithiobac derivatives” (Eur J Med Chem, 2019).
Calls of active or inactive are those of the source. The rule behind the calls is not given here.

Assays:
[1] = system: Botryosphaeria berengeriana; test: Antifungal activity against Physalospora pyricola assessed as reduction in growth at 50 mg/l by mycelium growth rate method relative to control; type: functional
Summary of the method: (§1)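 Mycelium growth rate method against S. sclerotiorum, P. capsici, P. piricola, R. cerealis, W. anthracnose and R. bakanae. Each compound tested at 50 mg/L, with chlorothalonil and PTB as controls. Relative inhibitory ratio (%) calculated from mycelial growth.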

[2] = system: Candida albicans; test: Antifungal activity against Candida albicans SC5314 grown in RPMI 1640 medium incubated for 24 hrs by microdilution method; type: functional; conditions: SC5314, 24 h
Summary of the method: (§2)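 C. albicans standard strain SC5314 and clinical isolates g5 and 17# tested by broth microdilution in YNB or RPMI 1640 medium. Plates incubated at 35 °C for up to 72 h, with visual readings taken at 24 h. MIC taken as the lowest concentration preventing visible growth.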

[3] = system: Phytophthora capsici; test: Antifungal activity against Phytophthora capsici assessed as reduction in growth at 50 mg/l by mycelium growth rate method relative to control; type: functional; summary of the method: as §1
[4] = system: Brassica rapa subsp. oleifera; test: Herbicidal activity against Brassica campestris L assessed as inhibition of rape root growth at 10 mg/l root growth incubated for 48 hrs relative to control; type: functional
Summary of the method: (§3)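 Rape seeds soaked in distilled water for 4 h, then placed on filter paper wetted with inhibitor solution, 15 seeds per 6-cm dish. Germinated in the dark at 28 °C for 48 h. Mean length of 10 roots per plate measured.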

[5] = system: Brassica rapa subsp. oleifera; test: Herbicidal activity against Brassica campestris L assessed as inhibition of rape root growth at 100 mg/l root growth incubated for 48 hrs relative to control; type: functional; summary of the method: as §3
[6] = system: Candida albicans; test: Antifungal activity against Candida albicans isolate 17 grown in YNB medium incubated for 24 hrs by microdilution method; type: functional; conditions: isolate 17, 24 h; summary of the method: as §2
[7] = system: Candida albicans; test: Inhibition of Candida albicans AHAS catalytic subunit at 100 uM using pyruvate as substrate measured after 30 mins by colorimetric method relative to control
Summary of the method: (§4)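 Colorimetric assay in 50 mM potassium phosphate pH 7.0 with 50 mM pyruvate, 1 mM thiamine diphosphate, 10 mM MgCl2 and 10 μM FAD. Incubated 30 min at 37 °C for plant AHAS and 30 °C for fungal AHAS. Acetolactate formed was then quantified.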

[8] = system: Ceratobasidium cereale; test: Antifungal activity against Rhizoctonia cerealis assessed as reduction in growth at 50 mg/l by mycelium growth rate method relative to control; type: functional; summary of the method: as §1
[9] = system: Candida albicans; test: Antifungal activity against Candida albicans isolate g5 grown in YNB medium incubated for 24 hrs by microdilution method; type: functional; conditions: isolate g5, 24 h; summary of the method: as §2
[10] = system: Colletotrichum; test: Antifungal activity against Colletotrichum (W. anthracnose) assessed as reduction in growth at 50 mg/l by mycelium growth rate method relative to control; type: functional; summary of the method: as §1
[11] = system: Candida albicans; test: Antifungal activity against Candida albicans isolate 17 grown in RPMI 1640 medium incubated for 24 hrs by microdilution method; type: functional; conditions: isolate 17, 24 h; summary of the method: as §2
[12] = system: Fusarium fujikuroi; test: Antifungal activity against Gibberella fujikuroi assessed as reduction in growth at 50 mg/l by mycelium growth rate method relative to control; type: functional; summary of the method: as §1
[13] = system: Candida albicans; test: Antifungal activity against Candida albicans SC5314 grown in YNB medium incubated for 24 hrs by microdilution method; type: functional; conditions: SC5314, 24 h; summary of the method: as §2
[14] = system: Candida albicans; test: Inhibition of Candida albicans AHAS catalytic subunit at 10 uM using pyruvate as substrate measured after 30 mins by colorimetric method relative to control; summary of the method: as §4
[15] = system: Arabidopsis thaliana; test: Inhibition of Arabidopsis thaliana AHAS catalytic subunit using pyruvate as substrate at 10 uM measured after 30 mins by colorimetric method relative to control; summary of the method: as §4
[16] = system: Tobacco mosaic virus; test: Antiviral activity against Tobacco mosaic virus inoculated in Nicotiana tabacum leaves assessed as passivation by measuring local lesion numbers at 100 mg/l pre-incubated with virus for 30 mins followed by inoculation and measured up to 4 days; type: functional
Summary of the method: (§5)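 Passivation assay: TMV mixed with an equal volume of compound solution for 30 min, then rubbed onto the left half of N. tabacum L. leaves. The right half received virus mixed with solvent as control. Local lesions counted 3–4 days after inoculation. Compounds tested at 500 or 100 mg/L.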

[17] = system: Candida albicans; test: Antifungal activity against Candida albicans isolate g5 grown in RPMI 1640 medium incubated for 24 hrs by microdilution method; type: functional; conditions: isolate g5, 24 h; summary of the method: as §2
[18] = system: Tobacco mosaic virus; test: Antiviral activity against Tobacco mosaic virus inoculated in Nicotiana tabacum leaves assessed as passivation by measuring local lesion numbers at 500 mg/l pre-incubated with virus for 30 mins followed by inoculation and measured up to 4 days; type: functional; summary of the method: as §5
[19] = system: Severe acute respiratory syndrome-related coronavirus; test: Inhibition of SARS coronavirus M protease using AVLQSGFRKK as substrate at 20 uM by FRET assay relative to control
Summary of the method: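 Purified SARS-CoV Mpro assayed by FRET. Protein, compound and substrate were preheated at 37 °C and oscillated. Fluorescence (ex 320/em 405 nm) was read every 5 s for 200 reads.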

[20] = system: Sclerotinia sclerotiorum; test: Antifungal activity against Sclerotinia sclerotiorum assessed as reduction in growth at 50 mg/l by mycelium growth rate method relative to control; type: functional; summary of the method: as §1
[21] = system: Arabidopsis thaliana; test: Inhibition of Arabidopsis thaliana AHAS catalytic subunit using pyruvate as substrate at 100 uM measured after 30 mins by colorimetric method relative to control; summary of the method: as §4
[22] = system: Mythimna separata; test: Insecticidal activity against Mythimna separata assessed as larval mortality at 600 mg/l by leaf-dip method; type: functional

| SMILES | inhibition at 50 µg/mL [1] [%] | MIC [2] [µg/mL] | inhibition at 50 µg/mL [3] [%] | inhibition (INH) [4] [%] | inhibition (INH) [5] [%] | MIC [6] [µg/mL] | inhibition [7] [%] | inhibition at 50 µg/mL [8] [%] | MIC [9] [µg/mL] | inhibition at 50 µg/mL [10] [%] | MIC [11] [µg/mL] | inhibition at 50 µg/mL [12] [%] | MIC [13] [µg/mL] | inhibition [14] [%] | inhibition [15] [%] | inhibition [16] | MIC [17] [µg/mL] | inhibition at 500 µg/mL [18] [%] | inhibition [19] [%] | inhibition [21] [%] | further results |
| --- | --- | --- | --- | --- | --- | --- | --- | --- | --- | --- | --- | --- | --- | --- | --- | --- | --- | --- | --- | --- | --- |
| COc1cc(OC)nc(Sc2ccc(C(=O)O)c(C(F)(F)F)c2)n1 | 35.9 | > 100 | 8.3 | 0 | 45.2 | > 100 | 20.6 | 73.8 | > 100 | 14.3 | > 100 | 30.3 | > 100 | 2.1 | 37.7 | inactive | > 100 | 0 | 21.7 | 77.4 | inhibition at 50 µg/mL [20]: 75% |
| COc1nc(OC)nc(Sc2ccc(C(F)(F)F)cc2C#N)n1 | – | > 100 | – | 0 | 8.5 | > 100 | 12 | – | > 100 | – | > 100 | – | > 100 | 0 | 11.5 | – | > 100 | – | 0 | 15 | – |
| COc1nc(OC)nc(Sc2ccc(C(=O)O)cc2C(=O)O)n1 | – | > 100 | – | 8 | 20.3 | > 100 | 58.7 | – | > 100 | – | > 100 | – | > 100 | 15.6 | 73.3 | – | > 100 | – | 0 | 81.7 | – |
| COc1nc(OC)nc(Oc2cccc(Br)c2)n1 | 40.6 | > 100 | 8.3 | 32.5 | 87.4 | > 100 | 18.3 | 52.4 | > 100 | 16.7 | > 100 | 0 | > 100 | 10.6 | 6.6 | inactive | > 100 | 19.5 | 0 | 60 | inhibition at 50 µg/mL [20]: 61.1% |
| CNCC(=O)N[C@@H](CO)C(=O)N[C@H]1[C@H](O)[C@@H](O)[C@H](n2ccc(N)nc2=O)O[C@@H]1C(N)=O [NINGNANMYCIN] | – | – | – | – | – | – | – | – | – | – | – | – | – | – | – | – | – | 56.4 | – | – | inhibition at 100 µg/mL [16]: 27.8% |
| NC(=O)c1ncn([C@@H]2O[C@H](CO)[C@@H](O)[C@H]2O)n1 [RIBAVIRIN] | – | – | – | – | – | – | – | – | – | – | – | – | – | – | – | – | – | 37.6 | – | – | inhibition at 100 µg/mL [16]: 11.9% |
| COc1cc(OC)nc(Sc2cc(C(F)(F)F)ccc2C(=O)O)n1 | – | > 100 | – | 24.6 | 50 | > 100 | 31.2 | – | > 100 | – | > 100 | – | > 100 | 0 | 51.8 | – | > 100 | – | 0 | 85.5 | – |
| COc1nc(OC)nc(Sc2cc(Cl)ccc2C#N)n1 | 37.5 | > 100 | 41.7 | 34.4 | 40 | > 100 | 26.3 | 40.5 | > 100 | 19 | > 100 | 30.3 | > 100 | 0 | 43.6 | inactive | > 100 | 0 | – | 100 | mortality at 600 µg/mL [22]: 25%; inhibition at 50 µg/mL [20]: 13.9% |
